From ChEMBL document CHEMBL1139633, “Antimalarial activity and synthesis of new trisubstituted pyrimidines” (2005)
In brackets after ≈: the same amount, converted by molar mass.

What follows are molecules tested on Plasmodium falciparum (assay: Minimum inhibitory concentration against schizont maturation in Plasmodium falciparum NF-54).
Type: functional
How it was run: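 Rieckmann micro-assay with P. falciparum NF-54 cultured in RPMI-1640 (25 mM HEPES, 1% D-glucose, 0.23% NaHCO3, 10% heat-inactivated human serum), sorbitol-synchronized to ring stage. Start at ~1% parasitaemia, 3% haematocrit; compounds 0.25–50 µg/mL in duplicate, 37 °C candle jar, 36–40 h. Giemsa smears scored by microscopy; MIC = lowest concentration blocking complete maturation to schizonts.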

MIC	SMILES
10 µg/mL (≈ 22.8 µM)	O=[N+]([O-])c1cccc(-c2cc(-c3ccncc3)nc(N3CCN(c4ccccc4)CC3)n2)c1
2 µg/mL (≈ 4.72 µM)	COc1ccc(-c2cc(-c3ccncc3)nc(N3CCN(c4ccccc4)CC3)n2)cc1
10 µg/mL (≈ 22.6 µM)	Clc1ccc(-c2cc(-c3ccncc3)nc(N3CCN(Cc4ccccc4)CC3)n2)cc1
50 µg/mL (≈ 103 µM)	COc1cc(-c2cc(-c3ccncc3)nc(N3CCN(c4ccccc4)CC3)n2)cc(OC)c1OC
10 µg/mL (≈ 20.7 µM)	COc1cc(OC)c(-c2cc(-c3ccncc3)nc(N3CCN(c4ccccc4)CC3)n2)cc1OC
1 µg/mL (≈ 2.65 µM)	CSc1ccc(-c2cc(-c3ccncc3)nc(N3CCN(C)CC3)n2)cc1
2 µg/mL (≈ 4.91 µM)	c1ccc(CN2CCN(c3nc(-c4ccccc4)cc(-c4ccncc4)n3)CC2)cc1
2 µg/mL (≈ 4.74 µM)	Cc1ccc(-c2cc(-c3ccncc3)nc(N3CCN(c4ccccc4)CC3)n2)cc1C
1 µg/mL (≈ 2.45 µM)	Cc1ccc(-c2cc(-c3ccncc3)nc(N3CCN(c4ccccc4)CC3)n2)cc1
2 µg/mL (≈ 4.41 µM)	CSc1ccc(-c2cc(-c3ccncc3)nc(N3CCN(Cc4ccccc4)CC3)n2)cc1
10 µg/mL (≈ 20.1 µM)	COc1cc(-c2cc(-c3ccncc3)nc(N3CCN(Cc4ccccc4)CC3)n2)cc(OC)c1OC
10 µg/mL (≈ 23.4 µM)	Clc1ccc(-c2cc(-c3ccncc3)nc(N3CCN(c4ccccc4)CC3)n2)cc1
1 µg/mL (≈ 2.89 µM)	Cc1ccc(-c2cc(-c3ccncc3)nc(N3CCN(C)CC3)n2)cc1
2 µg/mL (≈ 4.41 µM)	COc1ccc(OC)c(-c2cc(-c3ccncc3)nc(N3CCN(c4ccccc4)CC3)n2)c1
1 µg/mL (≈ 2.14 µM)	COc1ccc(OC)c(-c2cc(-c3ccncc3)nc(N3CCN(Cc4ccccc4)CC3)n2)c1
2 µg/mL (≈ 4.74 µM)	COc1cc(OC)c(-c2cc(-c3ccncc3)nc(N3CCN(C)CC3)n2)cc1OC

MIC	SMILES
0.5 µg/mL (≈ 1.28 µM)	COc1ccc(OC)c(-c2cc(-c3ccncc3)nc(N3CCN(C)CC3)n2)c1
1 µg/mL (≈ 2.3 µM)	Cc1ccc(-c2cc(-c3ccncc3)nc(N3CCN(Cc4ccccc4)CC3)n2)cc1C
10 µg/mL (≈ 25.4 µM)	c1ccc(-c2cc(-c3ccncc3)nc(N3CCN(c4ccccc4)CC3)n2)cc1
10 µg/mL (≈ 22.7 µM)	CSc1ccc(-c2cc(-c3ccncc3)nc(N3CCN(c4ccccc4)CC3)n2)cc1
2 µg/mL (≈ 4.42 µM)	O=[N+]([O-])c1cccc(-c2cc(-c3ccncc3)nc(N3CCN(Cc4ccccc4)CC3)n2)c1
1 µg/mL (≈ 2.77 µM)	COc1ccc(-c2cc(-c3ccncc3)nc(N3CCN(C)CC3)n2)cc1
1 µg/mL (≈ 2.66 µM)	CN1CCN(c2nc(-c3ccncc3)cc(-c3cccc([N+](=O)[O-])c3)n2)CC1
0.5 µg/mL (≈ 1.39 µM)	Cc1ccc(-c2cc(-c3ccncc3)nc(N3CCN(C)CC3)n2)cc1C
2 µg/mL (≈ 4.74 µM)	Cc1ccc(-c2cc(-c3ccncc3)nc(N3CCN(Cc4ccccc4)CC3)n2)cc1
10 µg/mL (≈ 23.7 µM)	COc1cc(-c2cc(-c3ccncc3)nc(N3CCN(C)CC3)n2)cc(OC)c1OC
1 µg/mL (≈ 3.02 µM)	CN1CCN(c2nc(-c3ccccc3)cc(-c3ccncc3)n2)CC1
2 µg/mL (≈ 4.02 µM)	COc1cc(OC)c(-c2cc(-c3ccncc3)nc(N3CCN(Cc4ccccc4)CC3)n2)cc1OC
2 µg/mL (≈ 5.47 µM)	CN1CCN(c2nc(-c3ccncc3)cc(-c3ccc(Cl)cc3)n2)CC1
1 µg/mL (≈ 2.29 µM)	COc1ccc(-c2cc(-c3ccncc3)nc(N3CCN(Cc4ccccc4)CC3)n2)cc1
10 µg/mL (≈ 40.2 µM)	CCc1nc(N)nc(N)c1-c1ccc(Cl)cc1 [PYRIMETHAMINE]
